Results reported in ChEMBL document CHEMBL3272076, “Synthesis and biological evaluation of omega-homologues of prostaglandin E1” (1976).
Active and inactive are the calls of the source. No cut-off for these calls is given here.

Tests used:
[1] = Muscle stimulating activity in Mongolian gerbil colon treated every 4 mins relative to PGE1; assay type: functional, Meriones unguiculatus
Procedure, shortened: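 Colon from adult male gerbils killed by cervical dislocation, bath oxygenated; isotonic longitudinal contractions recorded. Two doses each of test compound and PGE1 given at 4-min intervals in Latin square order, with a rinse after each. Four contractions per dose; relative potency computed by the Finney method. Compounds were dissolved in isoosmotic sodium phosphate buffer, pH 7.4.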

Canis familiaris [2] = assay: Gastric antisecretory activity in Mongrel dog with heidenhain pouches assessed as inhibition of histamine-induced total acid output at 100 ug/kg, iv administered as single bolus dose at 1 hr post histamine challenge; assay type: functional, organism-based; conditions: Canis lupus familiaris
Procedure, shortened: (§1)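 Dogs fasted 18 h, placed in Pavlov stands and infused iv with 0.15 M NaCl. Pouch secretion was collected every 15 min. After basal secretion, histamine was infused at 1.0 mg/h (about 60 μg/kg/h, about 75% of maximal). At the steady-state plateau (about 1 h), a single iv bolus was given, logarithmically spaced, usually 1.0-100 μg/kg. Total acidity was titrated with 0.1 N NaOH to pH 7.0. ED50 is 50% inhibition of total acid output.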

Rattus norvegicus = assay: Hypotensive activity in iv dosed Charles River CD rat assessed as decrease in mean blood pressure administered as single bolus dose relative to PGE1; assay type: functional; set-up: Activity: scale not given: the % may be the effect or the level left
Procedure, shortened: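 Male rats, 200–300 g, anesthetized with urethane 1.5 g/kg ip. They received heparin 5 mg/kg iv, then atropine 5 mg/kg and pentolinium 10 mg/kg sc. Body temperature held at […] ± 0.5 °C. Carotid pressure recorded; femoral iv bolus doses of test and PGE1 given in a Latin square. Maximal fall in mean pressure read, with 4–8 replicates per dose, and potency from a four-point parallel line assay (Finney).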

Canis familiaris [3] = assay: Gastric antisecretory activity in Mongrel dog with heidenhain pouches assessed as inhibition of histamine-induced total acid output at 1 to 100 ug/kg, iv administered as single bolus dose at 1 hr post histamine challenge relative to PGE1; assay type: functional, Canis lupus familiaris; procedure, shortened: as §1
Canis familiaris [4] = assay: Gastric antisecretory activity in iv dosed Mongrel dog with heidenhain pouches assessed as inhibition of histamine-induced total acid output administered as single bolus dose at 1 hr post histamine challenge; assay type: functional; conditions: Canis lupus familiaris; procedure, shortened: as §1
Canis familiaris [5] = assay: Gastric antisecretory activity in Mongrel dog with heidenhain pouches assessed as inhibition of histamine-induced total acid output at 30 ug/kg, iv administered as single bolus dose at 1 hr post histamine challenge; assay type: functional, organism-based; conditions: Canis lupus familiaris; procedure, shortened: as §1

Row | Structure (SMILES) | fold change (FC) [1] | inhibition (Canis familiaris [2]) | fold change (FC) (Rattus norvegicus) | fold change (FC) (Canis familiaris [3]) | ED50 (Canis familiaris [4]) | Activity (Rattus norvegicus) | inhibition (Canis familiaris [5])
1 | CCCCCCCCC[C@H](O)/C=C/C1[C@H](O)CC(=O)[C@@H]1CCCCCCC(=O)O (mixture of isomers) | 0.006 | Active | <0.12 |  |  |  | 
2 | CCCCCCC[C@H](O)/C=C/C1[C@H](O)CC(=O)[C@@H]1CCCCCCC(=O)O (mixture of isomers) | 0.064 |  | 0.84 | 0.25 | 30 µg/kg | 84% | 
3 | CCCCCCCC[C@H](O)/C=C/C1[C@H](O)CC(=O)[C@@H]1CCCCCCC(=O)O (mixture of isomers) | 0.005 |  | 0.42 |  |  |  | inactive
4 | CCCCCC[C@H](O)/C=C/C1[C@H](O)CC(=O)[C@@H]1CCCCCCC(=O)O (mixture of isomers) | 0.54 |  | 0.68 | 1.13 | 5.8 µg/kg |  | 
5 | CCCCC[C@H](O)/C=C/[C@H]1[C@H](O)CC(=O)[C@@H]1CCCCCCC(=O)O [ALPROSTADIL] |  |  |  |  | 7.59 µg/kg |  | 
